Columns and labels:
[1] = tested on: HUVEC invasion by S. aureus ATCC 29213 (MSSA); assay: Invasion assay: HUVEC infected with Alexa Fluor 488-labeled MSSA, flow cytometry; type: cell-based, human; conditions: for Internalized bacteria (% vehicle control ± SEM), RSM structural analog: N = 5
[2] = tested on: HUVEC invasion by MRSA252 NRS71; assay: Invasion assay with hospital MRSA strain; type: cell-based, human; conditions: 10 μmol/L, 18-20 h pretreatment
Method in brief: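 HUVEC pretreated 18-20 h with test compound or vehicle. MRSA252 NRS71 labeled through protein A with rabbit anti-mouse IgG Alexa Fluor 488 (final 8 μg/ml, RT, 20 min), washed, set to 3×10^8 CFU/ml. Infection at MOI 1440 (1 h, 37°C, 5% CO2), then lysostaphin (20 μg/ml)/gentamicin (50 μg/ml) for 45 min. Cells scraped and fixed in 1% BSA/0.74% formaldehyde; MFI from 1500 FSC/SSC-gated cells, as % control.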

HUVEC invasion by NRS123 = assay: Invasion assay with community-acquired MRSA strain; type: cell-based, human; conditions: 10 μmol/L, 18-20 h pretreatment
Method in brief: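 Attachment Factor-coated dishes seeded with HUVEC, pretreated 18-20 h with test compound or matched vehicle. Stocks were 5 mmol/L in DMSO or PEG, diluted to 1 mmol/L in solvent, then into EndoGRO-LS. Unlabeled saline-washed NRS123 at MOI 1440 (1 h, 37°C). Extracellular bacteria killed with 20 μg/ml lysostaphin/50 μg/ml gentamicin (45 min). Cells lysed with 1% saponin/PBS (20 min); dilutions plated on TSA (16 h), CFU/ml counted.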

[3] = tested on: actin stress fibers in HUVEC; assay: Actin stress fiber disassembly, immunofluorescence; type: cell-based, human; conditions: 10 μmol/L, 18-20 h, infected 1 h
Method in brief: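 HUVEC (3 × 10^5/ml, Attachment Factor-coated glass-bottom dishes) pretreated 18-20 h with PEG vehicle or test compound. Infected with S. aureus (MOI 1200, 1 h, 5% CO2, 37°C), PBS-washed, fixed in 4% paraformaldehyde (30 min), then permeabilized/blocked in 0.1% Triton/1% BSA. Stained with Alexa Fluor 488 phalloidin (1:40), imaged by confocal (40X water immersion). Scored as % cells lacking stress fibers, 100-200 cells/treatment from random fields; χ2 test.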

[4] = tested on: vinculin-containing adhesion complexes in HUVEC; assay: Vinculin-containing adhesion complexes, immunofluorescence; type: cell-based, human; conditions: 10 μmol/L, 18-20 h; vehicle control 64%
Method in brief: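 HUVEC at 3 × 10^4 on Attachment Factor-coated glass-bottom dishes, treated 18-20 h with DMSO vehicle or test compound. Fixed, then permeabilized/blocked (0.1% Triton/1% BSA). Stained with anti-vinculin (1:25), then rabbit anti-mouse Alexa Fluor 488 (1:250). Confocal imaging at 63X water immersion; Z-stack maximum projections. Percentage of cells with adhesion complexes from 100-200 cells/treatment in random fields; χ2 test.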

β1 integrin subunit = assay: β1 integrin surface expression, flow cytometry; type: cell-based, human; conditions: 10 μmol/L, 18-20 h, vs vehicle control
Method in brief: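 Following 18-20 h pretreatment (DMSO vehicle or test compound), integrin recycling stopped at 4°C for 15 min. Cells scraped and washed in FACS buffer, stained with PE-conjugated anti-β1 (30 min, on ice), then fixed in FACS buffer with 4% paraformaldehyde. PE MFI measured on 600 FSC-A/SSC-A-gated cells; expressed as percent control; Mann-Whitney Rank Sum test.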

[5] = tested on: HUVEC adhesion to human fibronectin; assay: Fibronectin adhesion assay; type: cell-based; conditions: 10 μmol/L, 18-20 h; vehicle control 24±4%
Method in brief: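 Compound or DMSO vehicle applied to HUVEC for 18-20 h (invasion-assay plating). Wells coated with human fibronectin (20 μg/ml, 2 h, 37°C) and blocked with 2% BSA (30 min, RT). Scraped cells counted by flow cytometry for input, re-plated 2 h at 37°C/5% CO2. After PBS washes, adherent cells trypsinized, fixed, counted; normalized to input. Two pooled experiments, n=8/treatment.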

HUVEC = assay: Cytotoxicity assay; type: cell-based, human; conditions: 10 μmol/L; for Mean fluorescence intensity (×10^4± SEM), Compound: PI fluorescence, N = 3
Method in brief: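 HUVEC plated and compound-treated as for invasion: 1×10^5 cells/ml in 35 mm dishes or 1×10^4 cells/ml in 96-well plates, Attachment Factor-coated. Cells scraped and washed in FACS buffer (2% BSA/0.1% sodium azide/PBS). Brief incubation with propidium iodide at 0.5 mg/ml, then fluorescence read at once on Accuri C6 flow cytometer; MFI reported.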

MSSA (ATCC 29213) = assay: Bactericidal activity assay, MSSA; type: cell-based, Staphylococcus aureus; conditions: 10 μmol/L; for CFU/ml (×10^10± SEM), Compound: 1 h, 1.2 × 10^8 CFU/ml incubated, N = 3
Method in brief: (§1)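 Washed S. aureus (overnight TSB at 225 rpm, 37°C; subcultured; saline-washed), 1.2 × 10^8 CFU/ml, incubated with test compound or vehicle control in EndoGRO-LS medium (1 h, 5% CO2, 37°C). Serial dilutions plated on tryptic soy agar (18-20 h, 37°C); colonies counted and CFU/ml calculated.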

MRSA252 NRS71 = assay: Bactericidal activity assay, MRSA252 NRS71; type: cell-based, Staphylococcus aureus; conditions: 10 μmol/L
Method in brief: as §1

NRS123 = assay: Bactericidal activity assay, NRS123; type: cell-based, Staphylococcus aureus
Method in brief: as §1

[6] = tested on: HUVEC infected with Staphylococcus aureus; assay: Transmission electron microscopy of infected HUVEC; type: cell-based, human; conditions: 10 μmol/L, 18-20 h pretreatment, infected 2 h
Method in brief: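 Coverslip HUVEC (3 × 10^5/ml) pretreated 18-20 h with PEG vehicle or test compound, infected with S. aureus (MOI 30, 2 h, 37°C). Lysostaphin/gentamicin removal (45 min), then 24 h in antibiotic medium. Fixed in 2.5% glutaraldehyde/2.0% paraformaldehyde/2 mmol/L Ca/1 mmol/L Mg; post-fixed in 1% OsO4/1.5% ferrocyanide in 0.1 mol/L cacodylate. Ethanol/propylene oxide dehydration, resin embedding. Ultrathin sections stained with uranyl acetate/lead citrate, imaged at 120 kV.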

[7] = tested on: endothelial cell invasion by S. aureus; conditions: cited from earlier work
S. aureus pneumonia = conditions: cited from earlier work

Row | Structure (SMILES) | Mean fluorescence intensity (×10^4± SEM), Compound (HUVEC) | CFU/ml (×10^10± SEM), Compound (MSSA (ATCC 29213)) [CFU/ml ×10^10] | Internalized bacteria (% vehicle control ± SEM), RSM structural analog ([1]; 10 μmol/L) | further results
1 | COc1ccc(C2CC(c3ccccc3)=NN2c2ccc(S(N)(=O)=O)cc2)cc1 (stereo not shown) [ML 141, 4-[3-(4-methoxyphenyl)-5-phenyl-3,4-dihydropyrazol-2-yl]benzenesulfonamide] | 2.1 ± 0.3 ×10^4 | 1.8 ± 0.6 |  | Mean fluorescence intensity in washout samples (reversibility) ([1]; 10 μmol/L 1 h pretreatment, media replaced with vehicle 40 min prior to invasion): returned to baseline; Mean fluorescence intensity compared to vehicle control ([1]; 10 μmol/L, 18-20 h pretreatment, 1 h infection): lower; Invasion by MRSA252 NRS71 [2]: inhibited invasion; Invasion by NRS123 (HUVEC invasion by NRS123): inhibited invasion; Actin stress fibers in infected cells [3]: remained intact; HUVEC with vinculin-containing adhesion complexes [4]: 37%; Expression of β1 (β1 integrin subunit): No difference; HUVEC adhesion to fibronectin [5]: 14±2%; Cytotoxicity in HUVEC (HUVEC; incubated 1 h): Cytotoxicity was not detected; Bactericidal activity against MSSA (MSSA (ATCC 29213)): Bactericidal activity was not detected; Bactericidal activity against MRSA252 NRS71 (MRSA252 NRS71): Bactericidal activity was not detected; CFU/ml recovered, MRSA252 NRS71 (MRSA252 NRS71; 1 h, 1.2 × 10^8 CFU/ml incubated): 1.9 × 10^10 ±0.2 CFU/ml; Bactericidal activity against NRS123 (NRS123; 10 μmol/L): Bactericidal activity was not detected; CFU/ml recovered, NRS123 (NRS123; 1.2 × 10^8 CFU/ml incubated, vehicle control 4.5 × 10^10 ±0.6): 5.6 × 10^10 ±1.5 CFU/ml; Organelles 24 h post-invasion (ultrastructure) [6]: remained intact; Filopodia at the host cell membrane in response to bacteria ([6]; 24 h post-invasion): not detected
2 | NS(=O)(=O)c1ccc(N2N=C(c3ccccc3)CC2c2ccc3c(c2)OCO3)cc1 (stereo not shown) [RSM 05] | 3.9 ± 0.2 ×10^4 | 1.6 ± 0.3 | 38 ± 3 % ^†† | 
3 | COc1ccc(C2=NN(c3ccc(S(N)(=O)=O)cc3)C(c3ccc4c(c3)OCO4)C2)cc1 (stereo not shown) [RSM 06] | 2.8 ± 0.1 ×10^4 | 1.0 ± 0.3 | 23 ± 1 % ^††† | 
4 | COc1ccc(C2=NN(c3ccc(S(N)(=O)=O)cc3)C(c3ccccc3)C2)cc1 (stereo not shown) [RSM 07] | 2.5 ± 0.4 ×10^4 | 2.8 ± 0.3 | 34 ± 2 % ^†† | 
5 | COc1ccc(C2CC(c3ccccc3)=NN2c2ccc(S(N)(=O)=O)cc2)cc1OC (stereo not shown) [RSM 15] | 4.0 ± 0.4 ×10^4 | 2.0 ± 0.2 | 45 ± 1 % ^††† | 
6 | COc1ccc(C2=NN(c3ccc(S(N)(=O)=O)cc3)C(c3ccc(OC)c(OC)c3)C2)cc1 (stereo not shown) [RSM 16] | 1.4 ± 0.2 ×10^4 | 1.8 ± 0.4 | 63 ± 4 % ^††† | 
7 | COc1ccc(C2C(C)C(c3ccccc3)=NN2c2ccc(S(N)(=O)=O)cc2)cc1 (stereo not shown) [RSM 19] | 2.6 ± 0.01 ×10^4 |  | 61 ± 2 % ^†† | 
8 | COCCOc1ccc(C2=NN(c3ccc(S(N)(=O)=O)cc3)C(c3ccc(Cl)cc3)C2)cc1 (stereo not shown) [RSM 20] | 2.1 ± 0.2 ×10^4 | 2.1 ± 0.4 | 61 ± 4 % ^†† | 
9 | COc1ccc(C2C3Cc4ccccc4C3=NN2c2ccc(S(N)(=O)=O)cc2)cc1 (stereo not shown) [RSM 21] | 2.8 ± 0.09 ×10^4 | 3.0 ± 0.2 | 79 ± 3 % ^† | 
10 | CCC(C)(C)C(=O)O[C@H]1C[C@@H](C)C=C2C=C[C@H](C)[C@H](CC[C@@H]3C[C@@H](O)CC(=O)O3)[C@H]21 [simvastatin] |  |  |  | Endothelial cell invasion by S. aureus [7]: decreased; Survival in a murine model of pneumonia (S. aureus pneumonia): improved survival
